Measured values: publication PMC2659327 (Nature chemical biology, 2009)
pEC50: −log10 of the molar value. Where “and” joins values, the source holds several entries; their conditions need not be identical. Equal entries are not always repeated.

Columns and labels:
[1] = system: inositol 1,4,5-trisphosphate-mediated Ca^2+ release; experiment: inositol 1,4,5-trisphosphate-mediated Ca2+ release in sea urchin egg homogenate; format: biochemical, Lytechinus pictus; conditions: read-out: EC50, Ca2+ release
In short: (§1)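 Lytechinus pictus egg homogenate with the Ca2+ dye fluo-3 and ATP. Second messenger added and Ca2+ release followed as fluo-3 fluorescence (RFU), in a plate reader (2-4 replicates) or a fluorimeter.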

[2] = system: NAADP-mediated Ca^2+ release; experiment: NAADP-mediated Ca2+ release bioassay in sea urchin egg homogenate; format: biochemical, Lytechinus pictus; conditions: for Ca2+ release induced by the compound itself in the bioassay: compound at 125 μM
[3] = system: mouse pancreatic beta cells; experiment: NAADP-mediated Ca2+ spiking in patch-clamped pancreatic beta cells; format: cell-based; conditions: pre-incubation with 125 μM in bathing solution; NAADP 50 nM via patch pipette
In short: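 Whole-cell patch clamp at room temperature. Borosilicate pipettes were 3–5 MΩ and the holding potential was −70 mV. Test compound was pre-incubated in the bath. Read-out was Ca2+-dependent current traces.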

intact sea urchin eggs = experiment: NAADP-induced Ca2+ release in intact sea urchin eggs; format: cell-based; conditions: 100 μM compound in artificial seawater; NAADP microinjected
[4] = system: glucose-induced Ca^2+ increases in mouse pancreatic islets; experiment: glucose-induced Ca2+ signaling in isolated pancreatic islets; format: cell-based; conditions: isolated mouse islet, glucose 10 mM, compound 100 μM
[5] = system: mitochondrial metabolism (NAD(P)H); experiment: glucose-induced NAD; format: cell-based, mouse; conditions: 100 μM compound
In short: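 Islets of Langerhans were pre-incubated 60 min at 37°C in control medium containing 3 mM glucose. NAD(P)H autofluorescence was recorded at 360 nm excitation and >470 nm emission. Changes were expressed as percent of basal values within the same islet.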

[6] = system: voltage-gated Ca^2+ channels; experiment: KCl depolarization-induced Ca2+ transient in islets; format: cell-based, mouse; conditions: 100 μM compound; glucose 10 mM, diazoxide 100 μM, KCl 45 mM
In short: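 Pancreatic beta cells loaded with fura-PE3 acetoxymethyl ester for Ca2+ imaging. Cells were held in glucose and diazoxide, then depolarized with KCl with or without test compound in the bath. Data given as mean ± standard error of the mean and compared by one-tailed t-tests.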

[7] = system: sea urchin egg binding protein (NAADP receptor); experiment: [32P]NAADP radioligand displacement binding assay, sea urchin egg homogenate; set-up: species or system Lytechinus pictus
[8] = solubility in 25% dimethylsulfoxide or 25% dimethylformamide; format: physicochemical
[9] = system: cyclic ADP-ribose-mediated Ca^2+ release; experiment: cyclic ADP-ribose-mediated Ca2+ release in sea urchin egg homogenate; format: biochemical, Lytechinus pictus; conditions: read-out: EC50, Ca2+ release
In short: as §1

In the case of FC(F)(F)c1cccc(N2CCN(Cn3nc(COc4ccccc4)n(-c4ccccc4)c3=S)CC2)c1 [Ned-16], the “Ca2+ release induced by the compound itself in the bioassay” value [2] was “induced irreversible Ca^2+ release”.

With COc1ccc(C2N[C@H](C(=O)O)Cc3c2[nH]c2ccccc32)cc1CN1CCN(c2ccccc2F)CC1 (stereo partly shown) [Ned-19] the “NAADP-mediated Ca2+ spiking” value [3] was “blocked NAADP-mediated Ca^2+ spiking”, the “Hill coefficient, inhibition of NAADP-mediated Ca2+ release” value ([2]; commercial Ned-19) was −0.6 and the “effect on NAADP concentration-response curve” value ([2]; constant presence of 125 μM compound (figure legend: 100 μM)) was “reduced the maximum release and shifted the EC50 to the right”. For the same molecule, the “NAADP-induced Ca2+ increase in intact sea urchin eggs” value (intact sea urchin eggs) was “failed to elicit a Ca^2+ increase”, the “effect on glucose-induced Ca2+ signal” value [4] was “reduced the amplitude of the oscillations and reduced the elevated plateau to the nonstimulated level” and the “glucose-induced increase in NADH and NADPH fluorescence” value [5] was “still occurred”. The “KCl depolarization-induced Ca2+ transient” value [6] was “unaltered”, the “dissociation from the NAADP receptor (recovery of [32P]NAADP binding)” value ([7]; Ned-19 10 μM, after 5 days of incubation) was “only about half the bound Ned-19 dissociates” and the “Hill coefficient, [32P]NAADP binding competition” value ([7]; commercial Ned-19) was −2.3.

In the case of C=C1NN(c2nc(-c3cccc([N+](=O)[O-])c3)cs2)C(=O)/C1=N/Nc1ccc(Cl)cc1C(=O)c1ccccc1 [Nrd-7], the solubility [8] was “sparingly soluble”.

For COc1ccc2[nH]c(C(=O)O)c(CCNC(=O)CO/N=C3/C=C[C@@]4(C)C(=C3)CC[C@@H]3[C@H]4CC[C@]4(C)[C@H]3CC[C@]4(C)O)c2c1 [Nrd-10], the “Ca2+ release induced by the compound itself in the bioassay” value [2] was “induced irreversible Ca^2+ release”.

With CCC(=O)N1N=C(c2ccc(C3=NN(C(=O)CC)[C@H](c4cccc(OC)c4OC)C3)cc2)C[C@H]1c1cccc(OC)c1OC [Nrd-11] the solubility [8] was “sparingly soluble”.

Molecule N=c1c2ncn3c2ncn1[C@@H]1O[C@H](COP(=O)(O)OP(=O)(O)OC[C@H]2O[C@@H]3[C@H](O)[C@@H]2O)[C@@H](O)[C@H]1O [cADPR, cyclic ADP-ribose] has a pEC50 [9] of 6.52.

In the case of “nicotinic acid adenine dinucleotide phosphate [NAADP, reference compound]”, the pEC50 ([2]; read-out: EC50, Ca2+ release, sea urchin egg homogenate) was 7.46 and 7.30 to 7.52.
